# Measurements: ChEMBL document CHEMBL4038305, “Benzoxaborole Antimalarial Agents. Part 5. Lead Optimization of Novel Amide Pyrazinyloxy Benzoxaboroles and Identification of a Preclinical Candidate” (J Med Chem, 2017)
# pIC50: −log10 of the molar value. Active and inactive are the calls of the source. No cut-off for these calls is given here.
# How the values were obtained:
# Salmonella typhimurium [1] = experiment: Genotoxicity in Salmonella typhimurium TA1537 assessed as number of revertants per plate at 75 ug/plate in absence of rat liver S9 fraction by Ames test (reference value: 19 +/- 9); type: toxicity; details: salmonella enterica subsp. enterica serovar typhimurium
# Salmonella typhimurium [2] = experiment: Genotoxicity in Salmonella typhimurium TA1535 assessed as number of revertants per plate at 2 ug/plate in presence of rat liver S9 fraction by Ames test (reference value: 10); type: toxicity; details: salmonella enterica subsp. enterica serovar typhimurium
# Escherichia coli [3] = experiment: Genotoxicity in Escherichia coli WP2uvrA assessed as number of revertants per plate at 15 ug/plate in presence of rat liver S9 fraction by Ames test (reference value: 42 +/- 6); type: toxicity
# Salmonella typhimurium [4] = experiment: Genotoxicity in Salmonella typhimurium TA100 assessed as number of revertants per plate at 2 ug/plate in presence of rat liver S9 fraction by Ames test (reference value: 141 +/- 1); type: toxicity; details: salmonella enterica subsp. enterica serovar typhimurium
# Method in brief: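 TA100 positive control under S9 activation: 2-aminoanthracene at 2.0 μg/plate, plate incorporation, average revertants per plate.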
# Salmonella typhimurium [5] = experiment: Genotoxicity in Salmonella typhimurium TA98 assessed as number of rrevertants per plate at 2 ug/plate in presence of rat liver S9 fraction by Ames test (reference value: 19 +/- 8); type: toxicity; details: salmonella enterica subsp. enterica serovar typhimurium
# Salmonella typhimurium [6] = experiment: Genotoxicity in Salmonella typhimurium TA1537 assessed as number of revertants per plate at 2 ug/plate in presence of rat liver S9 fraction by Ames test (reference value: 11 +/- 4); type: toxicity; details: salmonella enterica subsp. enterica serovar typhimurium
# Plasmodium berghei = experiment: Antimalarial activity against Plasmodium berghei infected in Swiss Webster mouse assessed as mouse survival rate at 30 mg/kg administered once daily via oral gavage for 4 consecutive days beginning 1 hr after infection measured from day 4 to day 20 post infection relative to control; type: functional
# Method in brief: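 P. berghei-infected erythrocytes taken from a previously infected mouse were injected intraperitoneally. Oral dosing, once daily for 4 consecutive days, began 1 h after infection, in polyethylene glycol 300/propylene glycol/water (55/25/20 by weight). Chloroquine at 30 mg/kg was the positive control, with a vehicle-only group. Percent survival was recorded daily from day 4 to day 20.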
# Plasmodium falciparum [7] = experiment: Antimalarial activity against intraerythrocytic stage of Plasmodium falciparum assessed as time required for maximal killing effect at 10 times IC50 preincubated for 24 hrs followed by [3H]-hypoxanthine addition measured after 24 hrs by scintillation counting method; type: functional
# Method in brief: (§1)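 In vitro P. falciparum parasite reduction ratio assay run at 10×, 30× and 100× IC50. Derived parameters: lag phase (time to maximal killing), PRR (parasites killed per life cycle) and PCT99.9% (time to clear 99.9% of the initial parasite population).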
# Plasmodium falciparum [8] = experiment: Antimalarial activity against Plasmodium falciparum 3D7 0087/N9 infected in NOD/SCID IL2R gamma null mouse assessed as decrease in parasitemia at 2.5 to 50 mg/kg up to 7 days post infection; type: functional, organism-based
# Method in brief: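 Human-erythrocyte-engrafted NODscidIL2Rγnull mice carrying P. falciparum Pf3D70087/N9 in peripheral blood; compound given orally once daily for four consecutive days.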
# Plasmodium falciparum [9] = experiment: Antimalarial activity against intraerythrocytic stage of Plasmodium falciparum assessed as time required to clear 99.9% of initial parasite population at 10 times IC50 preincubated for 24 hrs followed by [3H]-hypoxanthine addition measured after 24 hrs by scintillation counting method; type: functional; method in brief: as §1
# Plasmodium falciparum [10] = experiment: Antimalarial activity against intraerythrocytic stage of Plasmodium falciparum assessed as parasite reduction ratio at 10 times IC50 preincubated for 24 hrs followed by [3H]-hypoxanthine addition measured after 24 hrs by scintillation counting method; type: functional; method in brief: as §1
# Plasmodium falciparum [11] = experiment: Antimalarial activity against chloroquine-resistant Plasmodium falciparum W2 infected in human erythrocytes after 48 hrs by YOYO-1 dye based flow cytometric analysis; type: functional, cell-based; details: W2, 48 h
# Method in brief: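 P. falciparum W2 cultures were exposed to the compound for 48 h, with artemisinin and chloroquine as reference controls. IC50 was taken from two independent replicates.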
# Plasmodium falciparum [12] = experiment: Antimalarial activity against Plasmodium falciparum 3D7 0087/N9 infected in NOD/SCID IL2R gamma null mouse assessed as decrease in parasitemia at 1 to 100 mg/kg up to 7 days post infection; type: functional, organism-based
# Method in brief: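 The P. falciparum 3D70087/N9 strain grew in the peripheral blood of NODscidIL2Rγnull mice engrafted with human erythrocytes. Compounds were given orally once a day for four consecutive days.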
# Escherichia coli [13] = experiment: Genotoxicity in Escherichia coli WP2uvrA assessed as number of revertants per plate at 1000 ug/plate in absence of rat liver S9 fraction by Ames test (reference value: 45 +/- 9); type: toxicity
# Salmonella typhimurium [14] = experiment: Genotoxicity in Salmonella typhimurium TA98 assessed as number of revertants per plate at 1 ug/plate in absence of rat liver S9 fraction by Ames test (reference value: 14 +/- 6); type: toxicity; details: salmonella enterica subsp. enterica serovar typhimurium
# Plasmodium falciparum [15] = experiment: Antimalarial activity against Plasmodium falciparum T9/94 infected in human erythrocytes assessed as reduction in [3H]-hypoxanthine incorporation preincubated for 24 hrs followed by [3H]-hypoxanthine addition measured after 24 hrs by scintillation counting method; type: functional, cell-based
# Plasmodium falciparum [16] = experiment: Antimalarial activity against Plasmodium falciparum K1 infected in human erythrocytes assessed as reduction in [3H]-hypoxanthine incorporation preincubated for 24 hrs followed by [3H]-hypoxanthine addition measured after 24 hrs by scintillation counting method; type: functional, cell-based
# Plasmodium falciparum [17] = experiment: Antimalarial activity against Plasmodium falciparum TM90C2B infected in human erythrocytes assessed as reduction in [3H]-hypoxanthine incorporation preincubated for 24 hrs followed by [3H]-hypoxanthine addition measured after 24 hrs by scintillation counting method; type: functional, cell-based
# Plasmodium falciparum [18] = experiment: Antimalarial activity against Plasmodium falciparum V1/S infected in human erythrocytes assessed as reduction in [3H]-hypoxanthine incorporation preincubated for 24 hrs followed by [3H]-hypoxanthine addition measured after 24 hrs by scintillation counting method; type: functional, cell-based
# Plasmodium falciparum [19] = experiment: Antimalarial activity against Plasmodium falciparum Dd2 infected in human erythrocytes assessed as reduction in [3H]-hypoxanthine incorporation preincubated for 24 hrs followed by [3H]-hypoxanthine addition measured after 24 hrs by scintillation counting method; type: functional, cell-based
# Plasmodium falciparum [20] = experiment: Antimalarial activity against Plasmodium falciparum TM90C2A infected in human erythrocytes assessed as reduction in [3H]-hypoxanthine incorporation preincubated for 24 hrs followed by [3H]-hypoxanthine addition measured after 24 hrs by scintillation counting method; type: functional, cell-based
# Plasmodium falciparum [21] = experiment: Antimalarial activity against Plasmodium falciparum NF54 infected in human erythrocytes assessed as reduction in [3H]-hypoxanthine incorporation preincubated for 24 hrs followed by [3H]-hypoxanthine addition measured after 24 hrs by scintillation counting method; type: functional, cell-based
# Plasmodium falciparum [22] = experiment: Antimalarial activity against Plasmodium falciparum HB3 infected in human erythrocytes assessed as reduction in [3H]-hypoxanthine incorporation preincubated for 24 hrs followed by [3H]-hypoxanthine addition measured after 24 hrs by scintillation counting method; type: functional, cell-based
smiles,measurement,setting,value
Nc1c2ccccc2nc2ccccc12 [AMINACRINE],Activity,Salmonella typhimurium [1],430
Nc1ccc2cc3ccccc3cc2c1 [2-AMINOANTHRACENE],Activity,Salmonella typhimurium [2],163
same,Activity,Escherichia coli [3],311
same,Activity,Salmonella typhimurium [4],550
same,Activity,Salmonella typhimurium [5],524
same,Activity,Salmonella typhimurium [6],82
CCN(CC)CCCC(C)Nc1ccnc2cc(Cl)ccc12 (stereo not drawn) [CHLOROQUINE],survival at 30 mg/kg,Plasmodium berghei,100%
same,Time,Plasmodium falciparum [7],0 h
same,Activity,Plasmodium falciparum [8],Active
same,T99.9%,Plasmodium falciparum [9],34 h
C[C@@H]1CC[C@H]2[C@@H](C)C(=O)O[C@@H]3O[C@@]4(C)CC[C@@H]1[C@]32OO4 [ARTEMISININ],log(ratio),Plasmodium falciparum [10],>4.8
same,pIC50,Plasmodium falciparum [11],8.22
same,Activity,Plasmodium falciparum [12],Active
same,Time,Plasmodium falciparum [7],0 h
same,T99.9%,Plasmodium falciparum [9],<24 h
COS(C)(=O)=O [METHANESULFONIC ACID METHYL ESTER],Activity,Escherichia coli [13],357
O=[N+]([O-])c1ccc2c(c1)Cc1ccccc1-2 [2-NITROFLUORENE],Activity,Salmonella typhimurium [14],162
CCc1nc(N)nc(N)c1-c1ccc(Cl)cc1 [PYRIMETHAMINE],log(ratio),Plasmodium falciparum [10],2.9
same,pIC50,Plasmodium falciparum [15],7.42
same,pIC50,Plasmodium falciparum [16],< 4.70
same,Time,Plasmodium falciparum [7],24 h
same,pIC50,Plasmodium falciparum [17],< 4.70
same,pIC50,Plasmodium falciparum [18],< 4.70
same,pIC50,Plasmodium falciparum [19],< 4.70
same,T99.9%,Plasmodium falciparum [9],61 h
same,pIC50,Plasmodium falciparum [20],< 4.70
same,pIC50,Plasmodium falciparum [21],7.35
same,pIC50,Plasmodium falciparum [22],5.47
